Test results from ChEMBL document CHEMBL3621107, “Ring fusion strategy for synthesis and lead optimization of sulfur-substituted anthra[1,2-c][1,2,5]thiadiazole-6,11-dione derivatives as promising scaffold of antitumor agents” (Eur J Med Chem, 2015).
The source made the active and inactive calls. The calls are words filed in the database; no cut-off is given here.

Legend:
[1] = system: SK-MEL-28; assay: Cytotoxicity against human SK-MEL-28 cells after 48 hrs by SRB assay; assay type: functional; settings: SK-MEL-28, 48 h; for CC50: read-out: LC50 (the source's name)
Summary of the method: (§1)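 Second-stage NCI-60 panel run by the NCI Developmental Therapeutics Program, covering nine tumour subpanels. Five concentrations were tested: 0.01, 0.1, 1, 10 and 100 μM. Percentage growth at each level was plotted against log10 drug concentration. GI50, TGI and LC50 were read from these dose-response curves. Subpanel MID values were divided into the full-panel MID to give selectivity ratios.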

[2] = system: LOX IMVI; assay: Cytotoxicity against human LOXIMVI cells after 48 hrs by SRB assay; assay type: functional; settings: for CC50: read-out: LC50 (the source's name)
Summary of the method: (§2)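 NCI-60 human tumour cell panel screen, second stage, run by the NCI Developmental Therapeutics Program. Compounds were tested at five concentrations (0.01, 0.1, 1, 10 and 100 μM). Percentage growth was plotted against log10 concentration for each cell line. GI50, TGI and LC50 were taken from these dose-response curves.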

[3] = system: RXF 393; assay: Cytotoxicity against human RXF393 cells after 48 hrs by SRB assay; assay type: functional; settings: RXF 393, 48 h; summary of the method: as §1
[4] = Cytotoxicity against human prostate cancer cells assessed as growth inhibition after 48 hrs by SRB assay; assay type: functional; settings: Cancer cell lines
Summary of the method: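 Values come from the NCI-60 five-dose panel (0.01–100 µM). The subpanel MID is the mean GI50 over the lines of that tumour subpanel. The selectivity ratio is the full-panel MID divided by the subpanel MID; 3–6 is rated moderate and >6 high.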

[5] = system: NCI-H322M; assay: Cytotoxicity against human NCI-H322M cells after 48 hrs by SRB assay; assay type: functional; summary of the method: as §1
[6] = system: TK-10; assay: Cytotoxicity against human TK10 cells after 48 hrs by SRB assay; assay type: functional; settings: TK-10, 48 h
Summary of the method: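 NCI-60 five-dose study run by NCI DTP at 0.01, 0.1, 1, 10 and 100 µM. Percentage growth at each level was plotted against log10 concentration for each line, and GI50, TGI and LC50 were read from the dose-response curves.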

[7] = system: MCF7; assay: Cytotoxicity against human MCF7 cells after 48 hrs by SRB assay; assay type: functional; settings: MCF7, 48 h; summary of the method: as §2
[8] = system: MDA-MB-231; assay: Cytotoxicity against human MDA-MB-231 cells after 48 hrs by SRB assay; assay type: functional; settings: MDA-MB-231, 48 h; summary of the method: as §1
[9] = Cytotoxicity against human WPMY-1cells assessed as survival rate after 72 hrs by MTT assay; assay type: cell-based; settings: WPMY-1 cells, read-out: Survival
Summary of the method: (§3)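 About 2×10^3 cells/well preincubated 24 h at 37 °C, 5% CO2. Compound freshly dissolved in DMSO, diluted into complete medium and added at various concentrations (vehicle 0.1% DMSO) for 72 h. MTT added for 3 h at 37 °C, absorbance read at 570 nm, survival rate derived.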

[10] = system: DU-145; assay: Induction of apoptosis in human DU145 cells assessed as decrease in total PARP at 3 to 12 uM after 48 hrs by Western blotting; assay type: functional, cell-based
[11] = system: DU-145; assay: Induction of apoptosis in human DU145 cells assessed as increase in cleaved PARP at 3 to 12 uM after 48 hrs by Western blotting; assay type: functional, cell-based
Summary of the method: (§4)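 DU-145 cells were exposed to various concentrations for 48 h. Cells were washed in PBS and lysed on ice for 30 min, then spun at 120000g for 15 min. Protein was measured by Bradford, run on 12% SDS-PAGE and blotted to PVDF. Blots were probed for cleaved PARP and cleaved caspase-3 with chemiluminescent detection and β-actin as loading control; n=3 independent experiments.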

[12] = system: DU-145; assay: Induction of apoptosis in human DU145 cells assessed as decreased levels of cyclin D1 at 3 to 18 uM after 48 hrs by Western blotting; assay type: functional, cell-based
Summary of the method: (§5)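 DU-145 lysates were analysed by immunoblot for cyclin D1 and Bcl-2 after dosing across a concentration range. Cells were lysed on ice and cleared by centrifugation. Protein was quantified by Bradford, run on 12% SDS-PAGE and transferred to PVDF, with chemiluminescent detection. α-Tubulin served as loading control; n=3 independent experiments.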

[13] = system: DU-145; assay: Induction of apoptosis in human DU145 cells assessed as early apoptotic cells at 3 to 12 uM after 24 hrs by flow cytometry; assay type: functional, cell-based
[14] = Cytotoxicity against human SV-HUC1 cells assessed as survival rate after 72 hrs by MTT assay; assay type: cell-based; settings: SV-HUC1 cells, read-out: Survival
Summary of the method: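 SV-HUC-1 cells grown in Ham's F-12K with 5% heat-inactivated fetal calf serum, 37 °C, 5% CO2. About 2×10^3 cells/well plated for 24 h, then a range of compound concentrations (DMSO stock diluted into medium; vehicle 0.1% DMSO) for 72 h. MTT added for 3 h at 37 °C; absorbance 570 nm.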

[15] = biological target: MAP kinase p38 (Homo sapiens) (UniProt O15264+Q15759+Q16539+P53778); assay: Inhibition of human p38 phosphorylation in human DU145 cells after 48 hrs by Western blotting; assay type: cell-based; settings: DU-145
Summary of the method: (§6)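 DU-145 cells were treated at 3, 12 and 18 µM and phospho-ERK1/2 and phospho-p38 were assessed by Western blot. Lysis was on ice with centrifugation, then Bradford protein assay, 12% SDS-PAGE, PVDF transfer and chemiluminescent detection.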

[16] = system: DU-145; assay: Induction of apoptosis in human DU145 cells assessed as cleaved caspase 3 at 3 to 12 uM after 48 hrs by Western blotting; assay type: functional, cell-based; summary of the method: as §4
[17] = system: DU-145; assay: Induction of apoptosis in human DU145 cells assessed as decreased levels of Bcl-2 at 3 to 18 uM after 48 hrs by Western blotting; assay type: functional, cell-based; summary of the method: as §5
[18] = system: DU-145; assay: Induction of apoptosis in human DU145 cells assessed as cell rounding and shrinkage at 5 uM after 24 hrs by phase contrast microscopy analysis; assay type: functional, cell-based
Summary of the method: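 DU-145 cells were seeded at 5×10^5 per 10 cm dish and treated with various concentrations for 24 h. Unfixed cells were examined and photographed by phase-contrast microscopy for rounding and shrinkage.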

[19] = biological target: Mitogen-activated protein kinase; ERK1/ERK2 (Homo sapiens) (UniProt P27361+P28482); assay: Inhibition of human ERK1/2 phosphorylation in human DU145 cells after 48 hrs by Western blotting; assay type: cell-based; settings: DU-145; summary of the method: as §6
[20] = Cytotoxicity against human RWPE1 cells assessed as survival rate after 72 hrs by MTT assay; assay type: cell-based, RWPE-1; settings: RWPE1 cells, read-out: Survival; summary of the method: as §3

Chain of Mitogen-activated protein kinase; ERK1/ERK2 (Homo sapiens) (P27361 whole entry, looked up): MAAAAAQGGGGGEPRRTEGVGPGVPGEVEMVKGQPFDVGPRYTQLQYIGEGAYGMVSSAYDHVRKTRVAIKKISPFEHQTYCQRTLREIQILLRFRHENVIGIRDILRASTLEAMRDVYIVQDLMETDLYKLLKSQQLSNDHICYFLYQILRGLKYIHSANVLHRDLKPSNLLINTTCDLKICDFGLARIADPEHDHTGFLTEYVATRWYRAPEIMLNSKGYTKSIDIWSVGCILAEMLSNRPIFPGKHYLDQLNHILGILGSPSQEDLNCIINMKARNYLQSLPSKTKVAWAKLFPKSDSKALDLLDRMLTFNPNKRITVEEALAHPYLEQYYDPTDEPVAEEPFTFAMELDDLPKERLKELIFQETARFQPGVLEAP
Chain of Mitogen-activated protein kinase; ERK1/ERK2 (Homo sapiens) (P28482 whole entry, looked up): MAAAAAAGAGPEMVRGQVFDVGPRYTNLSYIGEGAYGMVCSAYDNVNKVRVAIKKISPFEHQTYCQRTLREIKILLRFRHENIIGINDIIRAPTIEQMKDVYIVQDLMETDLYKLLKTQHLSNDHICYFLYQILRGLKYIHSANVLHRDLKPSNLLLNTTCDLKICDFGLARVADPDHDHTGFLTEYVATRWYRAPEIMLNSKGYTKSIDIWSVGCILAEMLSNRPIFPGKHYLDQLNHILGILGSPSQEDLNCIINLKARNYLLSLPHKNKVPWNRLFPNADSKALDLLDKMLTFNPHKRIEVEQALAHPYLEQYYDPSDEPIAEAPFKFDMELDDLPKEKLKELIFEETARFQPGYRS

Row | SMILES | GI50 [1] [µM] | TGI [1] [µM] | CC50 [1] [µM] | GI50 [2] [µM] | TGI [2] [µM] | CC50 [2] [µM] | GI50 [3] [µM] | LC50 (concentration killing 50% of cells) [3] [µM] | TGI [3] [µM] | GI50 [4] [µM] | GI50 [5] [µM] | LC50 (concentration causing 50% net cell kill) [5] [µM] | TGI [5] [µM] | GI50 [6] [µM] | LC50 (concentration killing 50% of cells) [6] [µM] | TGI [6] [µM] | GI50 [7] [µM] | LC50 (concentration killing 50% of cells) [7] [µM] | TGI [7] [µM] | GI50 [8] [µM] | other results
1 | O=C1c2ccccc2C(=O)c2c1cc(SCc1ccccc1)c1nsnc21 | 10.3 | 17.5 | 42.9 | 5.68 | 12.8 | 29.1 | 7.2 | 27.4 | 14 | 10.5 | > 50 | > 50 | > 50 | 32 | > 50 | > 50 | 8.33 | 34.7 | 17 | 5.14 | LC50 (concentration killing 50% of cells) [8]: 34.8 µM; TGI [8]: 13.4 µM
2 | CC(C)Sc1cc2c(c3nsnc13)C(=O)c1ccccc1C2=O | 2.72 | 5.99 | 18.8 | 0.34 | 1.31 | 4.73 | 1.77 | 16.9 | 4.83 | 0.85 | 2.85 | 38.7 | 11 | 5.68 | 87.6 | 18 | 1.71 | 8.42 | 3.8 | 0.29 | viability at 72 h [9]: 50%; Activity [10]: Active; Activity [11]: Active; Activity [12]: Active; Activity [13]: Active; viability at 72 h [14]: 80%; inhibition [15]: Active; Activity [16]: Active; Activity [17]: Active; Activity [18]: Active; inhibition [19]: Active; viability at 72 h [20]: 60%; LC50 (concentration killing 50% of cells) [8]: 4.9 µM; TGI [8]: 1.41 µM
3 | O=C1c2ccccc2C(=O)c2c1cc(Sc1ccccc1Br)c1nsnc21 | 20.9 | > 50 | > 50 | 12.6 | > 50 | > 50 | 9.14 | 42.2 | 19.6 | 18.2 | > 50 | > 50 | > 50 | 29.7 | > 50 | > 50 | 7.28 | 37.8 | 16.6 | 7.52 | LC50 (concentration killing 50% of cells) [8]: > 50 µM; TGI [8]: 37.3 µM
4 | O=C1c2ccccc2C(=O)c2c1cc(Sc1ccc(F)cc1F)c1nsnc21 | 1.87 | 3.81 | 7.75 | 1.21 | 2.64 | 5.77 | 2.02 | 6.67 | 3.69 | 4.13 | 96.5 | > 100 | > 100 | 5.07 | 38.6 | 14.1 | 1.31 | 7.39 | 3.11 | 1.2 | LC50 (concentration killing 50% of cells) [8]: 12.9 µM; TGI [8]: 3.61 µM
5 | O=C1c2ccccc2C(=O)c2c1cc(Sc1cccc(Cl)c1)c1nsnc21 | 1.93 | 4.19 | 9.09 | 0.54 | 2.08 | 5.73 | 2.15 | 10.9 | 4.7 | 2.27 | 18.6 | 61.9 | 33.9 | 5.31 | 39.9 | 14.8 | 1.3 | 8.78 | 3.37 | 0.37 | LC50 (concentration killing 50% of cells) [8]: 31.6 µM; TGI [8]: 4.1 µM
